Test results as given in ChEMBL document CHEMBL1129448, “Neurosteroid analogues. 4. The effect of methyl substitution at the C-5 and C-10 positions of neurosteroids on electrophysiological activity at GABAA receptors” (1996).

Key:
Rattus norvegicus [1] = species: Rattus norvegicus; assay: Compound was evaluated at 10 uM for its ability to initiate (gate) a current in the absence of GABA in cultured postnatal rat hippocampal neurons; format: functional; design: unit not given here
Procedure, shortened: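 Whole-cell voltage clamp of cultured postnatal rat hippocampal neurons at -60 mV. Compound at 10 µM was applied without GABA by pressure ejection (500 ms, 10-20 psi) from a pipet within 5 µm. CsCl-based pipet solution, pH 7.3. DMSO final <0.2%. Peak directly gated current is expressed relative to the same cell's response to 2 µM GABA alone. Mean ± SEM, N cells.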

Rattus norvegicus [2] = species: Rattus norvegicus; assay: Compound was evaluated at 10 uM GABA-mediated current in cultured postnatal rat hippocampal neurons; format: functional
Procedure, shortened: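 Whole-cell voltage clamp of cultured postnatal rat hippocampal neurons held at -60 mV. Compound at 10 µM was co-applied with 2 µM GABA by pressure ejection (500 ms jet, 10-20 psi) from a pipet within 5 µm of the cell. Pipet solution was CsCl-based, pH 7.3. DMSO final <0.2%. Current is given as % of 2 µM GABA alone (100% = no change). Mean ± SEM, N cells.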

SMILES | Gated current (Rattus norvegicus [1]) | Potentation (Rattus norvegicus [2])
C[C@]12CC[C@@H](O)C[C@H]1CC[C@@H]1[C@@H]2CC[C@]2(C)[C@@H](C#N)CC[C@@H]12 | 68 | 1297
C[C@]12CC[C@@H]3[C@H](CC[C@]4(C)[C@@H](C#N)CC[C@@H]34)[C@H]1CC[C@@H](O)C2 | 28 | 452
CC(=O)[C@H]1CC[C@H]2[C@@H]3CC[C@@H]4C[C@H](O)CC[C@@H]4[C@H]3CC[C@]12C | 110 | 754
CC(=O)[C@H]1CC[C@H]2[C@@H]3CCC4C[C@H](O)CC[C@@H]4[C@H]3CC[C@]12C (stereo partly drawn) | 46 | 926
CC12CC[C@@H]3[C@H](CC[C@]4(C)[C@@H](C#N)CC[C@@H]34)[C@H]1CC[C@@H](O)C2 (stereo partly drawn) | 0 | 92
CC(=O)[C@H]1CC[C@H]2[C@@H]3CC[C@]4(C)C[C@H](O)CC[C@@H]4[C@H]3CC[C@]12C | 12 | 652
CC(=O)[C@H]1CC[C@H]2[C@@H]3CCC4(C)C[C@H](O)CC[C@@H]4[C@H]3CC[C@]12C (stereo partly drawn) | 0 | 110
CC(=O)[C@H]1CC[C@H]2[C@@H]3CC[C@]4(C)C[C@H](O)CC[C@]4(C)[C@H]3CC[C@]12C | 24 | 498
CC(=O)[C@H]1CC[C@H]2[C@@H]3CCC4(C)C[C@H](O)CC[C@]4(C)[C@H]3CC[C@]12C (stereo partly drawn) | 3 | 294
C[C@]12CC[C@H]3[C@@H](CCC4C[C@H](O)CC[C@@H]43)[C@@H]1CC[C@@H]2C#N (stereo partly drawn) | 42 | 1721
C[C@]12CC[C@H]3[C@@H](CC[C@@H]4C[C@H](O)CC[C@@H]43)[C@@H]1CC[C@@H]2C#N | 41 | 1823
C[C@]12CC[C@@H](O)C[C@@H]1CC[C@@H]1[C@@H]2CC[C@]2(C)[C@@H](C#N)CC[C@@H]12 | 32 | 1829
CC(=O)[C@H]1CC[C@H]2[C@@H]3CC[C@H]4C[C@H](O)CC[C@]4(C)[C@H]3CC[C@]12C [BREXANOLONE] | 26 | 1111
CC(=O)[C@H]1CC[C@H]2[C@@H]3CC[C@@H]4C[C@H](O)CC[C@]4(C)[C@H]3CC[C@]12C [ELTANOLONE] | 49 | 1023
